Measurements taken from ChEMBL document CHEMBL5356931, “Medicinal chemistry approaches to target the MNK-eIF4E axis in cancer” (RSC Med Chem, 2023).
Converted amounts (≈) assume the structure as drawn.

Key:
[1] = Solubility of the compound; assay type: physicochemical
[2] = target: T1, Tyrosine-protein kinase ABL1 (Homo sapiens, UniProt P00519); experiment: Inhibition of ABL1 (unknown origin)
[3] = system: K562; experiment: animal or person; conditions: Mus musculus, K562, read-out: TGI
[4] = system: K562; experiment: animal or person; conditions: Mus musculus, K562, read-out: TGI; remark: listed apart in the source
[5] = target: Proto-oncogene tyrosine-protein kinase receptor Ret (Homo sapiens, UniProt P07949); experiment: Inhibition of RET (unknown origin)
[6] = target: Vascular endothelial growth factor receptor 2 (Homo sapiens, UniProt P35968); experiment: Inhibition of VEGFR2 (unknown origin)
[7] = Half life in CD-1 mouse at 5 mg/kg, iv; assay type: ADME, organism-based, CD1; conditions: in vivo
[8] = target: T2, Receptor-type tyrosine-protein kinase FLT3 (Homo sapiens, UniProt P36888); experiment: Inhibition of FLT3 (unknown origin)
T2 sequence (P36888 whole entry): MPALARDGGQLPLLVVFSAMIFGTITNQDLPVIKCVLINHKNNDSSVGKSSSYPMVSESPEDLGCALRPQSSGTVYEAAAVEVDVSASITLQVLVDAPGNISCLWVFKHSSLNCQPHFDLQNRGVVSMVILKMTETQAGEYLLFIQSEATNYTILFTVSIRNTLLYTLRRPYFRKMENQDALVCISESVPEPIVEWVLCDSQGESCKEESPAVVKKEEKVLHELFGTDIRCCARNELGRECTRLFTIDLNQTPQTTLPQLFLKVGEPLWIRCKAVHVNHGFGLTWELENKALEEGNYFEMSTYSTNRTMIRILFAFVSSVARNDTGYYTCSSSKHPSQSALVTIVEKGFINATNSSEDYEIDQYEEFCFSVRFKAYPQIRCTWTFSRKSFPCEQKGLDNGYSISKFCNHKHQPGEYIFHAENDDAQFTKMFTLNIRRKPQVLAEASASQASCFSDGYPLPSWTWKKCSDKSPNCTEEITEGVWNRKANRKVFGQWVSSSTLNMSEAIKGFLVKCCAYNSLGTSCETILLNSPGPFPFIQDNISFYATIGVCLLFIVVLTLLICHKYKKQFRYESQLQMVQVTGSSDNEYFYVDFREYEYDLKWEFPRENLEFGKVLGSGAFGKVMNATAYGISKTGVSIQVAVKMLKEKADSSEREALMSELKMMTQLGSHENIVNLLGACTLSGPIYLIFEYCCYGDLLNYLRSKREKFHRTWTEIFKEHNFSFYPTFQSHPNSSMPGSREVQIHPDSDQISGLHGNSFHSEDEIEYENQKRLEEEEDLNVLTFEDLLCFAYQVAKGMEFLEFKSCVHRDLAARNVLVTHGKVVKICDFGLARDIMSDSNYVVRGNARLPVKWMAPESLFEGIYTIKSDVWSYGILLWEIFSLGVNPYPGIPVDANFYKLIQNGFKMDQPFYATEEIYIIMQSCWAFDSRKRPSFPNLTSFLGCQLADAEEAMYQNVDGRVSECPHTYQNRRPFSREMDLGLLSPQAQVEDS

[9] = target: MAP kinase-interacting serine/threonine-protein kinase 1 (Homo sapiens) (UniProt Q9BUB5); experiment: Inhibition of MNK1 (unknown origin) relative to control; conditions: concentration not given here
[10] = Drug exposure in mouse at 5 mg/kg,po; assay type: ADME, organism-based; parameters: dose 5 mg/kg, route po; conditions: in vivo
Outline: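 Mice received a single oral dose of 5 mg kg⁻¹. Exposure was described by oral bioavailability F (%), Cmax (ng mL⁻¹) and AUC0−t (last) (ng h mL⁻¹).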

[11] = target: T3, Eukaryotic translation initiation factor 4E (Homo sapiens, UniProt P06730); experiment: Inhibition of eIF4E phosphorylation in human HeLa cells; assay type: cell-based
[12] = Solubility of compound at pH 7.4; assay type: physicochemical; conditions: buffer
[13] = target: MAP kinase-interacting serine/threonine-protein kinase 2 (Homo sapiens, UniProt Q9HBH9); experiment: Inhibition of MNK2 (unknown origin)
[14] = target: T1, Tyrosine-protein kinase ABL1; experiment: Inhibition of ABL1 (unknown origin) relative to control; conditions: concentration not given here
[15] = target: T3, Eukaryotic translation initiation factor 4E; experiment: Binding affinity to eIF4E (unknown origin) assessed as dissociation constant

T1 sequence (P00519 whole entry): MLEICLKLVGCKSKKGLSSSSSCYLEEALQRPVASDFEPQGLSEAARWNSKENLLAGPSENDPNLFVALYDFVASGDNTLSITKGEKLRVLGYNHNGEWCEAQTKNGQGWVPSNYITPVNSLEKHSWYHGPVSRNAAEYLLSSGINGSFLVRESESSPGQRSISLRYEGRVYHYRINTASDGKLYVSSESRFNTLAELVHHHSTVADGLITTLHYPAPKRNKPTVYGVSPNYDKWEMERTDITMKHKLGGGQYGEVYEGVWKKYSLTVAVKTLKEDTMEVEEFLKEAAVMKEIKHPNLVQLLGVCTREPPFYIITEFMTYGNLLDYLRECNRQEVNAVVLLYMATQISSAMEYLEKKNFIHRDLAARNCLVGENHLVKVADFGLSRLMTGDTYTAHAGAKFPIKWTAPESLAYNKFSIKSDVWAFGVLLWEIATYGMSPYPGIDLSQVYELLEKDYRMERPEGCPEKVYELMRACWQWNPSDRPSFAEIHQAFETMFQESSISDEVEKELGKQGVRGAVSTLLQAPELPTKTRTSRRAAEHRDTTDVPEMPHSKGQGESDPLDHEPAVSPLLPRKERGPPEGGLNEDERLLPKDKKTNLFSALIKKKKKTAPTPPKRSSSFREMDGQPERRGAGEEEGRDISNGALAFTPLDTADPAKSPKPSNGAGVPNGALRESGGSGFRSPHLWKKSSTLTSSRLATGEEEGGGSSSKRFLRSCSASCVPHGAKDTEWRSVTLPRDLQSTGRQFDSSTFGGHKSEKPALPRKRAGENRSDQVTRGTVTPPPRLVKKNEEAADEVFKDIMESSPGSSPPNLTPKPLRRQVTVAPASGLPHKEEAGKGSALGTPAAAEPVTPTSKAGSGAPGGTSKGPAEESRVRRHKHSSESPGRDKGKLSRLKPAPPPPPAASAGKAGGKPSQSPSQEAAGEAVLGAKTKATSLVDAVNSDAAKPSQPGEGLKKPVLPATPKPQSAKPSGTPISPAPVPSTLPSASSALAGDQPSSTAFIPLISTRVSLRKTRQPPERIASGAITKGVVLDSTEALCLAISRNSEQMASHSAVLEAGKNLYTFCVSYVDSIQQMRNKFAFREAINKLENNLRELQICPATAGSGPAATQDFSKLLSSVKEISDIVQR
T3 sequence (P06730 whole entry): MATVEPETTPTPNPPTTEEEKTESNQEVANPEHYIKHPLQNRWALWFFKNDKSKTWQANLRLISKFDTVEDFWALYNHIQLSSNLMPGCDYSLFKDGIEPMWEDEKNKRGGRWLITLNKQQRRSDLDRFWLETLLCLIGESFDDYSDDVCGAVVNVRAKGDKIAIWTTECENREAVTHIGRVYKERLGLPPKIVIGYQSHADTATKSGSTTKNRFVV
Proto-oncogene tyrosine-protein kinase receptor Ret, sequence (P07949 whole entry): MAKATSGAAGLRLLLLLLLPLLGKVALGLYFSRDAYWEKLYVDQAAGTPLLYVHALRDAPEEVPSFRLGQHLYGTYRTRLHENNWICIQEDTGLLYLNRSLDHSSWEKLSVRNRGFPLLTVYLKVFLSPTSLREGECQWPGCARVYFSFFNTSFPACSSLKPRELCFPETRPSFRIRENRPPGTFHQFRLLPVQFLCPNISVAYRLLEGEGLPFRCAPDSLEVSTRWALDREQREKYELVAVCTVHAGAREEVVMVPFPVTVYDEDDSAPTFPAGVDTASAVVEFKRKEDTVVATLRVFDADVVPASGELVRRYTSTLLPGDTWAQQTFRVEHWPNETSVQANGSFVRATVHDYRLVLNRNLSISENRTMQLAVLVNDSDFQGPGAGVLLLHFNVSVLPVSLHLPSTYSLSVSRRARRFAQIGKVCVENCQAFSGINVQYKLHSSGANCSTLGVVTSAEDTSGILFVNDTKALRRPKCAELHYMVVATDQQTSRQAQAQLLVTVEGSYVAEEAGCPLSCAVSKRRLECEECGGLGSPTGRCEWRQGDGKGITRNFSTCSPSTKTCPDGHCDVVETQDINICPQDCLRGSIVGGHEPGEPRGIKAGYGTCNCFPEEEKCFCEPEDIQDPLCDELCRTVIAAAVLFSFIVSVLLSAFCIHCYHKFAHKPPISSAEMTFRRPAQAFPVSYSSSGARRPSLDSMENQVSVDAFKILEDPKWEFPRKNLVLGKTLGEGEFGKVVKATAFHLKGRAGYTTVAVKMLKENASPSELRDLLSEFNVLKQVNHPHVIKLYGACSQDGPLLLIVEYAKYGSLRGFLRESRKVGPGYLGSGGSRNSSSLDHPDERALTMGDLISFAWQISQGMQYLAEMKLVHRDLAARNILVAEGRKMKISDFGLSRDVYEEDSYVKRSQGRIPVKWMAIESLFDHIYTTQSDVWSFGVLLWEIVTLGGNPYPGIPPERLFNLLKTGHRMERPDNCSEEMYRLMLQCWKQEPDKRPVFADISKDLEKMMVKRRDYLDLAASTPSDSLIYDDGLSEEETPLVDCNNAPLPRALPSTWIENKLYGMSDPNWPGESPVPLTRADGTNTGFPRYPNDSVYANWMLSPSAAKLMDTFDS
Vascular endothelial growth factor receptor 2, sequence (P35968 whole entry): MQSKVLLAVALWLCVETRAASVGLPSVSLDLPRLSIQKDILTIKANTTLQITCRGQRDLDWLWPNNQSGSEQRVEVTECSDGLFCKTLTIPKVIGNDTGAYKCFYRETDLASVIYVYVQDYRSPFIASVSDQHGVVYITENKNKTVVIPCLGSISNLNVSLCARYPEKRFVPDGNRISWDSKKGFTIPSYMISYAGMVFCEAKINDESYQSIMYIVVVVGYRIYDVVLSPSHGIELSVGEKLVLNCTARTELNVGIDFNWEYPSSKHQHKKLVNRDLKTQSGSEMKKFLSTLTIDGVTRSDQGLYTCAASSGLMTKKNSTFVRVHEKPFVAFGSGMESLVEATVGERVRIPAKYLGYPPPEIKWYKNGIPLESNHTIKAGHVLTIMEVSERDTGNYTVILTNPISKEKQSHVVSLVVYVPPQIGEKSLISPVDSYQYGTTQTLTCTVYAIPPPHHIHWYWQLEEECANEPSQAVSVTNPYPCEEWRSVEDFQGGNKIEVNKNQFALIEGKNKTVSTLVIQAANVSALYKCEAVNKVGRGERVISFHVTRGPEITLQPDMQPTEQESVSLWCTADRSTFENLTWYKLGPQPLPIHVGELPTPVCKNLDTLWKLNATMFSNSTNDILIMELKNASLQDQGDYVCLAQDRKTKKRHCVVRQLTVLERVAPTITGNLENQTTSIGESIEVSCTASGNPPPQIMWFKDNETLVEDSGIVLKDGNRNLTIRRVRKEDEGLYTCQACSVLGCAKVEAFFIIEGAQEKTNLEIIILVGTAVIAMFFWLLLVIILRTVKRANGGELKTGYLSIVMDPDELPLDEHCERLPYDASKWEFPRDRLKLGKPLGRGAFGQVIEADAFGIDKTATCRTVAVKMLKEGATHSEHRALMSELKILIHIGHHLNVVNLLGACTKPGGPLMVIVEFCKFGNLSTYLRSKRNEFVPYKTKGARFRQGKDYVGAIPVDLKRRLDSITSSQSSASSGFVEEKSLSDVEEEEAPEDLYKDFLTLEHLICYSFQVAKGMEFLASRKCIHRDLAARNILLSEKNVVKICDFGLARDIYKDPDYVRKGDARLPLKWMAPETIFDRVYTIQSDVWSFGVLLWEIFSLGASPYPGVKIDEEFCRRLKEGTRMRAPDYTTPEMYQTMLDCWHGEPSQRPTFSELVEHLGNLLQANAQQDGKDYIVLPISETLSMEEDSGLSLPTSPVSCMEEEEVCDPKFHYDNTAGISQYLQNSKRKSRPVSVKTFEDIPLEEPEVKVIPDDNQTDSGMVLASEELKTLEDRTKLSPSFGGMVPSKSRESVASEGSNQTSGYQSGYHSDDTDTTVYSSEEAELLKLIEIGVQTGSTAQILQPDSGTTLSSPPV
MAP kinase-interacting serine/threonine-protein kinase 1 (Homo sapiens), sequence (Q9BUB5 whole entry, looked up): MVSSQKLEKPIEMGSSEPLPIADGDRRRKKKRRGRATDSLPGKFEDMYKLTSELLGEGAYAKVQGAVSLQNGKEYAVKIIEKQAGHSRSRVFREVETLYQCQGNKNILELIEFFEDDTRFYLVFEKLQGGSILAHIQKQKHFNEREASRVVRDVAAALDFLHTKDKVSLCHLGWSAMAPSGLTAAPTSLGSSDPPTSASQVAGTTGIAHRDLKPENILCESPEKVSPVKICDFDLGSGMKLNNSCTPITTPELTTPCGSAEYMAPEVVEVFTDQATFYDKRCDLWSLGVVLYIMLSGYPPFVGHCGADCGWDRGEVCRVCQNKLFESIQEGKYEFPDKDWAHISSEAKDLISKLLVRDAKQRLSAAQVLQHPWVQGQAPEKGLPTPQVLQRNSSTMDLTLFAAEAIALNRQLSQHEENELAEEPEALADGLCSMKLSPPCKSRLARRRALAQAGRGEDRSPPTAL
MAP kinase-interacting serine/threonine-protein kinase 2, sequence (Q9HBH9 whole entry): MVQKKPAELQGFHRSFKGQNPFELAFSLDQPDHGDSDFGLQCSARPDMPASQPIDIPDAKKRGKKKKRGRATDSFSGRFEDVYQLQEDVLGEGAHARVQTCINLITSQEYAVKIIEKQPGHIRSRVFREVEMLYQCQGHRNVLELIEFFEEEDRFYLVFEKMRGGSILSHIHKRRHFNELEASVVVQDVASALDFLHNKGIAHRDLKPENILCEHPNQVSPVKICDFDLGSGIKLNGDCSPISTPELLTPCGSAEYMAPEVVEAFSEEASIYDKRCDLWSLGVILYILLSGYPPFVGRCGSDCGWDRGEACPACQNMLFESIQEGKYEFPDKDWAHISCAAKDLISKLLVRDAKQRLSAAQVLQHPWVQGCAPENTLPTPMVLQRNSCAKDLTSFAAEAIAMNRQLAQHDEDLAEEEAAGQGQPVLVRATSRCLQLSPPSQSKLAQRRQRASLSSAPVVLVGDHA

For `CN1CCN(C(=O)c2ccc(-c3cn4c(-c5ccc(O)cc5)cnc4cn3)cc2)CC1`, the solubility [1] was 144 µg/mL (≈ 348 µM).

In the case of `CCN1CCN(Cc2ccc(NC(=O)COc3ccc(-c4cccnc4)cc3)cc2C(F)(F)F)CC1`, the IC50 [2] is reported as > 10000 nM.

`N#Cc1ccc(-c2cnc3ccc(-c4ccc(C(=O)N5CCOCC5)cc4)cn23)cc1` [TINODASERTIB] gave an inhibition in vivo at 50 mg/kg [3] of 110% and an inhibition in vivo at 25 mg/kg [4] of 107%.

For `CCN1CCN(Cc2ccc(NC(=O)CNc3ccc(-c4ccc(NC(=O)C5CC5)nc4)cc3)cc2C(F)(F)F)CC1`, the IC50 [5] was < 24 nM, the IC50 [6] was < 24 nM and the half-life [7] was 2.1 h. The IC50 [8] was < 24 nM.

With `CC(C)Oc1cc(-c2cncc(-c3cnn(C4COC4)c3)c2)ccc1C(N)=O` the inhibition [9] was > 90%, the AUC [10] was 2080 ng·h/mL and the IC50 [11] was 200 nM.

For `CC(C)Oc1cc(-c2cccnc2)ccc1C(N)=O`, the solubility [12] was 45 µg/mL (≈ 176 µM).

Work on `O=C(c1ccc(-c2cn3c(-c4ccc(O)cc4)cnc3cn2)cc1)N1CCOCC1` yielded a solubility [1] of 11.5 µg/mL (≈ 28.7 µM).

`CN1CCN(C(=O)c2ccc(-c3ccc4ncc(-c5ccc(C#N)cc5)n4n3)cc2)CC1` gave an IC50 [13] of 30 nM.

In the case of `CN1CCN(Cc2ccc(NC(=O)CNc3ccc(-c4ccc(NC(=O)C5CC5)nc4)cc3F)cc2C(F)(F)F)CC1`, the IC50 [5] is reported as < 24 nM, the IC50 [6] is reported as < 24 nM and the inhibition [14] is reported as > 90%. For the same compound, the inhibition [9] was > 90%, the IC50 [8] was < 24 nM and the IC50 [11] was 280 nM.

Work on `NC(=O)c1ncn([C@@H]2O[C@H](CO)[C@@H](O)[C@H]2O)n1` [RIBAVIRIN] yielded a Kd [15] of 8400 nM.

In the case of `CN1CCN(C(=O)c2ccc(-c3cn4c(-c5ccc(C(=O)NO)cc5)cnc4cn3)cc2)CC1`, the IC50 [13] is reported as 30 nM.

With `CCN1CCN(Cc2ccc(NC(=O)CNc3ccc(-c4cccnc4)cc3)cc2C(F)(F)F)CC1` the IC50 [2] was > 10000 nM.

With `CC(=O)N1CCN(C(=O)c2ccc(-c3cn4c(-c5ccc(O)cc5)cnc4cn3)cc2)CC1` the solubility [1] was 144 µg/mL (≈ 326 µM).
